From the EternaBench riboswitch data

Test system: MS2 coat protein
Assay: apparent Kd, MS2 coat protein; higher = weaker binding; RNA-MaP array; FMN 200 µM where present
Procedure, shortened: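 Apparent Kd: the median of filtered binding-curve fits from single clusters. Designs were transcribed on Illumina sequencing-chip clusters by stalled E. coli RNA polymerase and titrated with SNAP-549-labelled MS2 coat protein from 0.7 or 1.5 nM, doubling to 3 µM, in 100 mM Tris-HCl pH 7.5, 80 mM KCl, 4 mM MgCl2, BSA, DTT, yeast tRNA and Tween-20. Each series ran without and then with constant ligand, and green signal was normalised to red-channel RNA signal and control-cluster median Fmax.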

[1] = designed as: ON switch for flavin mononucleotide, no ligand
[2] = ligand present: flavin mononucleotide, designed as: ON switch for flavin mononucleotide
[3] = designed as: OFF switch for flavin mononucleotide, no ligand
[4] = ligand present: flavin mononucleotide, designed as: OFF switch for flavin mononucleotide

Sequence | apparent Kd [1] [nM] | apparent Kd [2] [nM] | apparent Kd [3] [nM] | apparent Kd [4] [nM]
AAUUGGAUGCAGAAGGCAUGGACGACUCGUCACAUUAACAUGAGGAUCACCCAUGUCAAAAGACAUGAGGAUAUGCAUCCUAAA | 233 | 13.6 |  | 
GGUACUCAAAGAGUACUUGGUCGAACAUGAGGAUCACCCAUGUAGGAUAUGCGAAGCAAGAAGUAGCAGAAGGGCGUGUGCAGC |  |  | 12.8 | 11.6
ACAUGAGGAUCACCCAUGUUCGUUGAAGAAGGUACCAUUUACUUUAGUAGUAUUAAUUUAUUUGGUAAGGAUAUUCUCAUAAUU | 15.9 | 7.75 |  | 
CCUACAUAUUUUAAGUAUGAUUAACUAGAAGGUAGAUACAUGAGGAUCACCCAUGUUUAGAGAUCUAAGGAUAUAGUAUGUAGC | 13.3 | 9.45 |  | 
UAAAAGACUAGCAUGGUAACCUUCACAUGAGGAUCACCCAUGUAGGAUAUGAGCAGAAAAUCUGCUCAGAAGGACAUGCUAGUC |  |  | 3.31 | 3.67
AUCAGCUCGUCAGGAUAUACGUCACUGCGUCAGCAGUGUGGUAUGAUCACAUGAGGAUCACCCAUGUAGAAGGGACGAGCUGAU |  |  | 8.62 | 132
CAUUAAUUCAUUAUAGUUAUUAUACAGGAUAUGUUACAUGAGGAUCACCCAUGUAUUCUUGGUAAACAGAAGGGUAUUUCUAGU |  |  | 7.48 | 8.5
UGGUACUAGGGAGGAUAUGGGAAGAUACAUGAGGAUCACCCAUGUUUAAGAAUGCCGAGAGGCAGCUAGAAGGCCCUAGUACCU | 675 | 24.7 |  | 
GGGUUGUGAGGAUAUUAGUUGUACGUCAAUAGACGUGUGGGUGAGAAGGCACAUGAGGAUCACCCAUGUUCCUG |  |  | 181 | 169
UGCGUGUUAGGAUAUGCCAGCGCUACCUAAGGUAGGCUGUGGUAGAAGGAACAUGAGGAUCACCCAUGUAGGAG |  |  | 111 | 483
GUAGCAUACGGAGGAUAUGUAGGAUCUACAUGAGGAUCACCCAUGUCAAGGACAGAAGGCCGUAUGCUACAAGAGCGAAAGCUC | 11.6 | 5.79 |  | 
GGUGUGAGGCAGGAUAUGCUAUAUGUUCGUAAUGCAGAAGGGUCUACAUGAGGAUCACCCAUGUGUGCGGUUGA |  |  | 172 | 413
CUUGUGUUAGGAUAUGCGCCCUGAAGUGGCAGGGCCAGAGAGCAGAAGGGACAUGAGGAUCACCCAUGUGUGAC |  |  | 84.3 | 127
CCUAAGGAGACAGGAUAUAGUGUGGUGGCCGGGCUCCCACGGCGAGCGGCACUAGAAGGGUCACUACAUGAGGAUCACCCAUGU | 30.3 | 15.6 |  | 
CAGGUCUGAGGAUAUCCAUCUUCCUACAUGAGGAUCACCCAUGUUUCCCUCUGGGUUUUCGGAGAAGGCAGUUUUU |  |  | 263 | 226
ACAUGAGGAUCACCCAUGUAAAAUGAAGAAGGUAUAUACUUGAGGAUCACCCAUGUACAUGGGAGUAAGGAUAUUCUAAUAAUU | 13.2 | 11.3 |  | 
UUGAAUUUAAACAUGAGGAUCACCCAUGUGUCAUAGUUGAUAUAGGAUAUGUUUAUACUUUGAAAGCAGAAGGAUGACGAUACU | 18.9 | 15.2 |  | 
GGACGUCACAUUAACAUGAGGAUCACCCAUGUAAAAUAACAUGAGGAUAUGGAUCCUAAUUGGAUCCAGAAGGCAUGGACGUCC | 7.66 | 5.58 |  | 

Sequence | apparent Kd [1] [nM] | apparent Kd [2] [nM] | apparent Kd [3] [nM] | apparent Kd [4] [nM]
CCGAGGCAAAUAAAACAUGAGGAUCACCCAUGUGAGUCUCAUGAGGAUAUGCAGGUCAAAGACUUGCAGAAGGCAUGGCUUCGG | 1190 | 146 |  | 
AAUUAAUUAAUUAAUAUACAUGAGGAUCACCCAUGUAAGAUCAAGGAUAUCAGCUCGAAUAGAGCUGAGAAGGUGAUCACAUGU | 533 | 674 |  | 
AGCGAGAUAGGCAAGGAUAUGCUGGGUUUCACAUGAGGAUCACCCAUGUCAUUGGUUAUGUCCGAGCAGAAGGUGCAUUCUCUUU | 338 | 47.2 |  | 
AGAUACUACGAGAAGGACAUGAGGAUCACCCAUGUAACCUGUAUCAGGAAUGUAGGAUAUCGUAGUAUCAGGAUCGUGAGAUCA |  |  | 6.79 | 7.82
UAAUUAAAUGUGAGGAUAUGCUGGUCCUUGGAUCAGCAGAAGGCACAUGAGGAUCACCCAUGUAAUUUAUUUAU |  |  | 75.2 | 285
AGCCGGGCCCAGAAGGUGCCAGCGAGAGCUGCACAUGAGGAUCACCCAUGUUGUCGGUGACGACGCAAGGAUAUGGGCCCGGCU | 22.7 | 7.17 |  | 
AAAACAUGAGGAUCACCCAUGUAAAUAUCGGUUAAUUGUUGUGAGGAUAUACUAAAUUUUAAGAAGUAGAAGGCACUGGGUACA |  | 23.9 |  | 
GGUACACAUGAGGAUCACCCAUGUCGUAUGACAUGAGGAUAUGUACAGACUUCGGUCUGUACAGAAGGCAUGUGUC | 28.1 | 445 |  | 
GUCUACCUAGGAUAUACAUGAGGAUCACCCAUGUACAGUUUCGUCUAGGGAUACUCGCGUAGAAGGAGGUAGAU |  |  | 32.2 | 22.9
AAGUCGGUAGAUAAUAAUGAUUACAUGAGGAUCACCCAUGUAUAGGAUAUCGUCAGGAAUACUGACGAGAAGGAUACAUCCGAC |  |  | 17.6 | 30
UUUGAAUAAGUGAGGAUAUACUGUUAGUAUUGAUUGUAGAAGGUACAUGAGGAUCACCCAUGUUUAGUAUUUAU |  |  | 16.3 | 15.9
ACCUUACUGGUCAGGAUAUACAGUCUUUGGUGUGUGUAGAAGGGACAUGAGGAUCACCCAUGUAGGUUGCAUUA |  |  | 164 | 172
CCGAUUAGCACAGGAUAUGGGAACUCGUAAUUCCCAGAAGGGUGAGCCAAUACAUGAGGAUCACCCAUGUGCGGUAGGUCGGGA | 40.5 | 51 |  | 
GAAUACCUAGGAUAUACAUGAGGAUCACCCAUGUCAGUAGACUCGGAAAAGUCUCUCAGUAGAAGGAGGACCAG |  |  | 35.2 | 79.3
UGGUGAAAUGUAGGAUAUGGAAAUAAAUUUUAACCAGAAGGACAUGAGGAUCACCCAUGUGAUAGAGAAUUAAUAAUAUCUCCU |  |  | 18.6 | 29.9
UGAUAGAGCCUAGGAUAUUCGGAUCUACUACAAGGAGAAGGAGGUAGUCGGUGACGAACAUGAGGAUCACCCAUGUCGUCCUUC |  |  | 67.8 | 69.9
ACAUUGCGAGGAUAUACAUGAGGAUCACCCAUGUGGUAGUGGAUACGGUAGGGCUAGUGUAGAAGGUGUCAUGG |  |  | 128 | 103
CGUAUGUCAGGAUAUGCGUAUGCCAGUCAGGGCGAGUGGCAGCAGAAGGGACAUGAGGAUCACCCAUGUUCGGG |  |  | 60.8 | 51.3
